{"source": "ChEMBL document CHEMBL1240439", "about": "“Synthesis and docking studies of novel benzopyran-2-ones with anticancer activity” (2010)", "type_in_all_cases": "functional", "key": {"MOLT-4": {"system": "MOLT-4", "assay": "Cytotoxicity against human MOLT4 cells assessed as cell growth at 10 uM after 48 hrs by sulforhodamine B assay", "conditions": "MOLT-4, 48 h, read-out: Activity"}, "NCI-H522": {"system": "NCI-H522", "assay": "Cytotoxicity against human NCI-H522 cells assessed as cell growth at 10 uM after 48 hrs by sulforhodamine B assay", "conditions": "NCI-H522, 48 h, read-out: Activity"}, "HL-60(TB) [1]": {"system": "HL-60(TB)", "assay": "Cytotoxicity against human HL-60(TB) cells assessed as cell growth at 10 uM after 48 hrs by sulforhodamine B assay", "conditions": "HL-60, 48 h, read-out: Activity"}, "EKVX": {"system": "EKVX", "assay": "Cytotoxicity against human EKVX cells assessed as cell growth at 10 uM after 48 hrs by sulforhodamine B assay", "conditions": "read-out: Activity"}, "SK-MEL-2": {"system": "SK-MEL-2", "assay": "Cytotoxicity against human SK-MEL-2 cells assessed as cell growth at 10 uM after 48 hrs by sulforhodamine B assay", "conditions": "SK-MEL-2, 48 h, read-out: Activity"}, "HOP-92": {"system": "HOP-92", "assay": "Cytotoxicity against human HOP92 cells assessed as cell growth at 10 uM after 48 hrs by sulforhodamine B assay", "conditions": "HOP-92, 48 h, read-out: Activity"}, "HCC 2998": {"system": "HCC 2998", "assay": "Cytotoxicity against human HCC2998 cells assessed as cell growth at 10 uM after 48 hrs by sulforhodamine B assay", "conditions": "HCC 2998, 48 h, read-out: Activity"}, "MDA-MB-468": {"system": "MDA-MB-468", "assay": "Cytotoxicity against human MDA-MB-468 cells assessed as cell growth at 10 uM after 48 hrs by sulforhodamine B assay", "conditions": "MDA-MB-468, 48 h, read-out: Activity"}, "BT-549": {"system": "BT-549", "assay": "Cytotoxicity against human BT549 cells assessed as cell growth at 10 uM after 48 hrs by sulforhodamine B assay", "conditions": "BT-549, 48 h, read-out: Activity"}, "OVCAR-5": {"system": "OVCAR-5", "assay": "Cytotoxicity against human OVCAR5 cells assessed as cell growth at 10 uM after 48 hrs by sulforhodamine B assay", "conditions": "OVCAR-5, 48 h, read-out: Activity"}, "SK-OV-3": {"system": "SK-OV-3", "assay": "Cytotoxicity against human SKOV3 cells assessed as cell growth at 10 uM after 48 hrs by sulforhodamine B assay", "conditions": "SK-OV-3, 48 h, read-out: Activity"}, "CCRF-CEM": {"system": "CCRF-CEM", "assay": "Cytotoxicity against human CCRF-CEM cells assessed as cell growth at 10 uM after 48 hrs by sulforhodamine B assay", "conditions": "read-out: Activity"}, "ACHN": {"system": "ACHN", "assay": "Cytotoxicity against human ACHN cells assessed as cell growth at 10 uM after 48 hrs by sulforhodamine B assay", "conditions": "read-out: Activity"}, "SN12C": {"system": "SN12C", "assay": "Cytotoxicity against human SN12C cells assessed as cell growth at 10 uM after 48 hrs by sulforhodamine B assay", "conditions": "read-out: Activity"}, "RXF 393": {"system": "RXF 393", "assay": "Cytotoxicity against human RXF393 cells assessed as cell growth at 10 uM after 48 hrs by sulforhodamine B assay", "conditions": "RXF 393, 48 h, read-out: Activity"}, "TK-10": {"system": "TK-10", "assay": "Cytotoxicity against human TK10 cells assessed as cell growth at 10 uM after 48 hrs by sulforhodamine B assay", "conditions": "TK-10, 48 h, read-out: Activity"}, "UO-31": {"system": "UO-31", "assay": "Cytotoxicity against human UO31 cells assessed as cell growth at 10 uM after 48 hrs by sulforhodamine B assay", "conditions": "UO-31, 48 h, read-out: Activity"}, "M14": {"system": "M14", "assay": "Cytotoxicity against human M14 cells assessed as cell growth at 10 uM after 48 hrs by sulforhodamine B assay", "conditions": "M14, 48 h, read-out: Activity"}, "Malme-3M": {"system": "Malme-3M", "assay": "Cytotoxicity against human MALME-3M cells assessed as cell growth at 10 uM after 48 hrs by sulforhodamine B assay", "conditions": "read-out: Activity"}, "MDA-MB-435": {"system": "MDA-MB-435", "assay": "Cytotoxicity against human MDA-MB-435 cells assessed as cell growth at 10 uM after 48 hrs by sulforhodamine B assay", "conditions": "MDA-MB-435, 48 h, read-out: Activity"}, "SF-268": {"system": "SF-268", "assay": "Cytotoxicity against human SF268 cells assessed as cell growth at 10 uM after 48 hrs by sulforhodamine B assay", "conditions": "SF-268, 48 h, read-out: Activity"}, "SNB-19": {"system": "SNB-19", "assay": "Cytotoxicity against human SNB19 cells assessed as cell growth at 10 uM after 48 hrs by sulforhodamine B assay", "conditions": "SNB-19, 48 h, read-out: Activity"}, "[2]": {"assay": "Cytotoxicity against human leukemia cells after 48 hrs by sulforhodamine B assay", "conditions": "Leukemia cell", "procedure,_shortened": "(§1)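 Cells plated at 5000–40,000/well according to doubling time, then held 24 h at 37 °C, 5% CO2, with time-zero plates TCA-fixed. DMSO stocks (400× top concentration) were diluted in medium containing 50 μg/ml gentamycin, giving five 10-fold or ½-log concentrations. After 48 h, adherent cells were fixed in 10% TCA and suspension cells in 16% TCA (final), stained with 0.4% SRB, read at 515 nm. GI50, TGI and LC50 were calculated per cell line.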"}, "[3]": {"assay": "Cytotoxicity against human lung cancer cells after 48 hrs by sulforhodamine B assay", "conditions": "Cancer cell lines", "procedure,_shortened": "as §1"}, "[4]": {"assay": "Cytotoxicity against human melanoma cells after 48 hrs by sulforhodamine B assay", "conditions": "Melanoma cell", "procedure,_shortened": "as §1"}, "[5]": {"assay": "Cytotoxicity against human renal cancer cells after 48 hrs by sulforhodamine B assay", "conditions": "Cancer cell lines", "procedure,_shortened": "as §1"}, "[6]": {"assay": "Cytotoxicity against human prostate cancer cells after 48 hrs by sulforhodamine B assay", "conditions": "Cancer cell lines", "procedure,_shortened": "as §1"}, "[7]": {"assay": "Cytotoxicity against human breast cancer cells after 48 hrs by sulforhodamine B assay", "conditions": "Cancer cell lines", "procedure,_shortened": "as §1"}, "HL-60(TB) [8]": {"system": "HL-60(TB)", "assay": "Cytotoxicity against human HL-60(TB) cells after 48 hrs by sulforhodamine B assay", "conditions": "HL-60, 48 h", "procedure,_shortened": "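Cells plated at 5000–40,000/well by doubling time and held 24 h at 37 °C, 5% CO2, with TCA-fixed zero-time plates. Drug given as DMSO stock diluted in medium with 50 μg/ml gentamycin, five concentrations (10-fold or ½ log steps), for 48 h. Settled suspension cells fixed with TCA (final 16%), stained with 0.4% SRB, read at 515 nm. GI50, TGI and LC50 calculated.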"}, "HCT-116": {"system": "HCT-116", "assay": "Cytotoxicity against human HCT116 cells after 48 hrs by sulforhodamine B assay", "conditions": "HCT-116, 48 h", "procedure,_shortened": "(§2)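 Cells were plated at 5000–40,000/well according to doubling time and preincubated 24 h at 37 °C, 5% CO2. Time-zero plates were TCA-fixed. DMSO stocks were diluted in medium with gentamycin to five concentrations (10-fold or ½ log series) plus control, then incubated 48 h. Adherent cells were fixed with cold TCA (suspension cells with 16% final), stained with SRB, and read at 515 nm. GI50, TGI and LC50 were calculated per line.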"}, "LOX IMVI": {"system": "LOX IMVI", "assay": "Cytotoxicity against human LOXIMVI cells after 48 hrs by sulforhodamine B assay", "procedure,_shortened": "as §2"}, "[9]": {"conditions": "read-out: LC50 (the source's name)"}}}
{"smiles": "Cc1cc(=O)n(C(=O)COc2ccc3c(-c4ccccc4)cc(=O)oc3c2C)[nH]1", "values": [{"measurement": "growth at 10 µM", "setting": "MOLT-4", "result": 22.7, "unit": "%"}, {"measurement": "growth at 10 µM", "setting": "NCI-H522", "result": -39.2, "unit": "%"}, {"measurement": "growth at 10 µM", "setting": "HL-60(TB) [1]", "result": -66.6, "unit": "%"}, {"measurement": "growth at 10 µM", "setting": "EKVX", "result": -33.6, "unit": "%"}, {"measurement": "growth at 10 µM", "setting": "SK-MEL-2", "result": -12.2, "unit": "%"}, {"measurement": "growth at 10 µM", "setting": "HOP-92", "result": -64.4, "unit": "%"}, {"measurement": "growth at 10 µM", "setting": "HCC 2998", "result": 17.4, "unit": "%"}, {"measurement": "growth at 10 µM", "setting": "MDA-MB-468", "result": -8.13, "unit": "%"}, {"measurement": "growth at 10 µM", "setting": "BT-549", "result": -65.8, "unit": "%"}, {"measurement": "growth at 10 µM", "setting": "OVCAR-5", "result": 10.2, "unit": "%"}, {"measurement": "growth at 10 µM", "setting": "SK-OV-3", "result": 15.9, "unit": "%"}, {"measurement": "growth at 10 µM", "setting": "CCRF-CEM", "result": 13.5, "unit": "%"}, {"measurement": "growth at 10 µM", "setting": "ACHN", "result": 41.6, "unit": "%"}, {"measurement": "growth at 10 µM", "setting": "SN12C", "result": -69.3, "unit": "%"}, {"measurement": "growth at 10 µM", "setting": "RXF 393", "result": -37, "unit": "%"}, {"measurement": "growth at 10 µM", "setting": "TK-10", "result": -33.4, "unit": "%"}, {"measurement": "growth at 10 µM", "setting": "UO-31", "result": 18.6, "unit": "%"}, {"measurement": "growth at 10 µM", "setting": "M14", "result": 17.6, "unit": "%"}, {"measurement": "growth at 10 µM", "setting": "Malme-3M", "result": -8.61, "unit": "%"}, {"measurement": "growth at 10 µM", "setting": "MDA-MB-435", "result": -39.6, "unit": "%"}, {"measurement": "growth at 10 µM", "setting": "SF-268", "result": 2.94, "unit": "%"}, {"measurement": "growth at 10 µM", "setting": "SNB-19", "result": 33.6, "unit": "%"}, {"measurement": "GI50", "setting": "[2]", "result": 3.44, "unit": "µM"}, {"measurement": "TGI", "setting": "[2]", "result": 50.8, "unit": "µM"}, {"measurement": "CC50", "setting": "[2]; [9]", "result": 94, "unit": "µM"}, {"measurement": "GI50", "setting": "[3]", "result": 3.69, "unit": "µM"}, {"measurement": "TGI", "setting": "[3]", "result": 37.4, "unit": "µM"}, {"measurement": "CC50", "setting": "[3]; [9]", "result": 65.1, "unit": "µM"}, {"measurement": "GI50", "setting": "[4]", "result": 4.65, "unit": "µM"}, {"measurement": "TGI", "setting": "[4]", "result": 43.2, "unit": "µM"}, {"measurement": "CC50", "setting": "[4]; [9]", "result": 72.4, "unit": "µM"}, {"measurement": "GI50", "setting": "[5]", "result": 10.7, "unit": "µM"}, {"measurement": "TGI", "setting": "[5]", "result": 21.4, "unit": "µM"}, {"measurement": "CC50", "setting": "[5]; [9]", "result": 55.2, "unit": "µM"}, {"measurement": "GI50", "setting": "[6]", "result": 2.38, "unit": "µM"}, {"measurement": "TGI", "setting": "[6]", "result": 5.75, "unit": "µM"}, {"measurement": "CC50", "setting": "[6]; [9]", "result": 29.4, "unit": "µM"}, {"measurement": "GI50", "setting": "[7]", "result": 4.23, "unit": "µM"}, {"measurement": "TGI", "setting": "[7]", "result": 33.7, "unit": "µM"}, {"measurement": "CC50", "setting": "[7]; [9]", "result": 87.5, "unit": "µM"}, {"measurement": "TGI", "setting": "HL-60(TB) [8]", "result": 2.62, "unit": "µM"}, {"measurement": "GI50", "setting": "HCT-116", "result": 1.94, "unit": "µM"}, {"measurement": "TGI", "setting": "HCT-116", "result": 3.76, "unit": "µM"}, {"measurement": "GI50", "setting": "LOX IMVI", "result": 1.99, "unit": "µM"}, {"measurement": "TGI", "setting": "LOX IMVI", "result": 3.88, "unit": "µM"}]}
